Source: ChEMBL document CHEMBL1129727, “Chiral pyrrolo[2,3-d]pyrimidine and pyrimido[4,5-b]indole derivatives: structure-activity relationships of potent, highly stereoselective A1-adenosine receptor antagonists” (J Med Chem, 1996)
≈ marks a conversion by molar mass, not a printed value.

Key:
Adenosine receptor A1 = molecular target: T1, Adenosine receptor A1 (Rattus norvegicus, UniProt P25099); test: Radioligand binding assay for [3H]-PIA affinity towards Adenosine A1 receptor of rat cerebral cortical membrane
T1 sequence (P25099 whole entry): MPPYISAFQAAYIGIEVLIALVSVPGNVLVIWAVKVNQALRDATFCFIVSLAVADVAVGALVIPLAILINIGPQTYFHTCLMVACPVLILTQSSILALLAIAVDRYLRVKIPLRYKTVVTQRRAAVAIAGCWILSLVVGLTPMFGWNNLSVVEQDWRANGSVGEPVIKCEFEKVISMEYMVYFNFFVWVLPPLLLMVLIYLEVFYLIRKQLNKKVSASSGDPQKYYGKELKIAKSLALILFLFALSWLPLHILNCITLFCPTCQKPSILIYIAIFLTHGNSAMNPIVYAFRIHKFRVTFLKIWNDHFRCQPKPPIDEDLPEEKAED
How it was run: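 Rat cerebral cortical membranes incubated with [3H]-(R)-PIA. Nonspecific binding defined with 10 μM 2-chloroadenosine. Five to six test concentrations, each in triplicate, in at least three separate experiments. Ki calculated from inhibition of binding.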

Adenosine receptor A2a = Adenosine receptor A2a (Rattus norvegicus, UniProt P30543); test: Radioligand binding assay for [3H]NECA affinity towards adenosine A2A receptor of rat striatum; format: tissue-based
How it was run: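 Rat striatal membranes incubated with [3H]NECA. 50 nM N6-cyclopentyladenosine present to block A1 sites. Nonspecific binding defined with 5 mM theophylline. Five to six test concentrations, each in triplicate, in at least two separate experiments. Ki derived from inhibition of binding.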

[1] = molecular target: Adenosine receptors; A1 & A2 (Rattus norvegicus) (UniProt P29276+P25099+P30543); test: Selectivity ratio between A1 and A2-receptors estimated as A2/A1; format: protein assay
[2] = Solubility in 50 mM TRIS-HCl buffer containing 1% DMSO, pH 7.4; format: physicochemical; details: read-out: S
How it was run: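 Bruns–Fergus biochemical method. 10 mM DMSO stock diluted 1:100 into 50 mM Tris-HCl pH 7.4, shaken overnight at room temperature, centrifuged and filtered through cotton. Serial dilutions of the saturated supernatant tested in an A1 [3H]CHA binding assay (KD 1 nM).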

[3] = Solubility in 50 mM TRIS-HCl buffer containing 2.5% DMSO, pH 7.4; format: physicochemical; details: read-out: S
How it was run: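 A 10 mM DMSO stock was diluted 1:40 into 50 mM TRIS-HCl, pH 7.4 (2.5% DMSO), then shaken overnight at room temperature to equilibrium. After centrifugation, the supernatant was filtered and serially diluted. Dilutions were tested in an A1 binding assay with [3H]CHA (KD 1 nM).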

[4] = molecular target: T2, Adenosine receptor A2b (Rattus norvegicus) (UniProt P29276); test: Antagonistic binding affinity for rat Adenosine A2B receptor
T2 sequence (whole entry): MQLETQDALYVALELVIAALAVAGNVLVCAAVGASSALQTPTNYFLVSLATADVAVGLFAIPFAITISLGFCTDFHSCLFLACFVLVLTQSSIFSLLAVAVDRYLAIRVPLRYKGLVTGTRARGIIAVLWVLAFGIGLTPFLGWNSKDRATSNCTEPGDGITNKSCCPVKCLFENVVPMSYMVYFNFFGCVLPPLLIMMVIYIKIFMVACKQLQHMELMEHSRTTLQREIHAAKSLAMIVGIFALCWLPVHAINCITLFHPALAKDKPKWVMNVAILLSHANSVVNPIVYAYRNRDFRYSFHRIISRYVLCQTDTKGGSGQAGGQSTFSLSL

[5] = molecular target: T3, Adenosine receptor A3 (Rattus norvegicus) (UniProt P28647); test: Percent inhibition of binding to rat Adenosine A3 receptor at 10 uM
T3 sequence (whole entry): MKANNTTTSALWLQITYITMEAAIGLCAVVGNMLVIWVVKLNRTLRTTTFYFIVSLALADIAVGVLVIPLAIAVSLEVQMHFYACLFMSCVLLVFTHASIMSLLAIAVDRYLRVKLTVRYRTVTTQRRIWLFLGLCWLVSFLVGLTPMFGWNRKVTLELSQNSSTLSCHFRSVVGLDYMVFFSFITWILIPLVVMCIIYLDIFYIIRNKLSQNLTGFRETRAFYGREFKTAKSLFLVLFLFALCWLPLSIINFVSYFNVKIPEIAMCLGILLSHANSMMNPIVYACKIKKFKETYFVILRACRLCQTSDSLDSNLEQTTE

[6] = molecular target: Adenosine receptor A2a (Rattus norvegicus) (UniProt P30543); test: Antagonism of NECA-stimulated adenylate cyclase at Adenosine A2A receptor in rat PC12 cell membranes
[7] = Partition coefficient (logP); format: physicochemical; details: octanol/water

Adenosine receptor A2a, sequence (P30543 whole entry): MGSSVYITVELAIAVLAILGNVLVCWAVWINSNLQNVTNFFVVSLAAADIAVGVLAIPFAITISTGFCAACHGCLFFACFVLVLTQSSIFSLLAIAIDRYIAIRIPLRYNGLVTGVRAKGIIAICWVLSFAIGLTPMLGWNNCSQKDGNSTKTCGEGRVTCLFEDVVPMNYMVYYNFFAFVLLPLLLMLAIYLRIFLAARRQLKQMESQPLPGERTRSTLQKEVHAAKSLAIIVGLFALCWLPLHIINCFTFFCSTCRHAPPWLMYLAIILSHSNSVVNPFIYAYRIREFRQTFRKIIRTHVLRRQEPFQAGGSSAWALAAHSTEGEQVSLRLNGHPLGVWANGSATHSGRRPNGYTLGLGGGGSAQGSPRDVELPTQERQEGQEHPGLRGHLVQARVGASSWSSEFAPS
Adenosine receptors; A1 & A2 (Rattus norvegicus), sequence (P30543 whole entry, looked up, one chain of several): as the sequence (P30543 whole entry) above
Adenosine receptor A2a (Rattus norvegicus), sequence (P30543 whole entry): as above

SMILES | Ki (Adenosine receptor A1) [µM] | Ki (Adenosine receptor A2a) [µM] | Selectivity ratio [1] | further results
Cc1c(C)n([C@@H](C)c2ccccc2)c2nc(-c3cccc(Cl)c3)nc(N)c12 | 0.485 | > 30 | > 62 | 
Cc1c(C)n([C@@H](C)c2ccccc2)c2nc(-c3ccc(Cl)c(Cl)c3)nc(N)c12 | 1.8 |  | > 17 | 
COc1cccc(-c2nc(N)c3c(C)c(C)n([C@H](C)c4ccccc4)c3n2)c1 | 0.083 | > 10 | > 120 | 
Cc1c(C)n([C@@H](C)c2ccccc2)c2nc(-c3ccc(Cl)cc3)[nH]c(=O)c12 | > 30 | > 30 |  | 
O=C1Nc2nc[nH]c(=O)c2C12CCCC2 | 127 | 346 |  | 
C[C@@H](Cc1ccccc1)n1c2ccccc2c2c(N)nc(-c3ccccc3)nc21 | 0.32 | > 30 | > 94 | 
C[C@H](c1ccccc1)N1C(=O)C2(CCCC2)c2c(O)nc(-c3ccccc3)nc21 | > 30 | > 30 |  | 
O=C1N(c2ccccc2)c2ncnc(O)c2C12CCCC2 |  |  |  | Selectivity [1]: 13
O=C1N(c2ccccc2)c2nc[nH]c(=O)c2C12CCCC2 | 1.3 | 17.2 |  | 
Oc1ncnc2c1c1ccccc1n2-c1ccccc1 |  |  |  | Kb [4]: 3.4 µM; inhibition [5]: < 20%; Kb [6]: 2.5 µM
Cc1ccc([C@@H](C)n2c3ccccc3c3c(N)nc(-c4ccccc4)nc32)cc1 | 0.014 | 21.4 | 1530 | 
Cc1ccc([C@H](C)n2c3ccccc3c3c(N)nc(-c4ccccc4)nc32)cc1 | 0.297 | > 30 | > 101 | 
CC(c1ccccc1)N1C(=O)C2(CCCC2)c2c(O)ncnc21 (configuration not stated) |  | 88.4 |  | Selectivity [1]: 26
Cc1c(C)n([C@H](C)c2ccccc2)c2nc(-c3ccc(Cl)cc3)nc(O)c12 | > 30 | > 30 |  | 
O=C1Nc2ncnc(O)c2C12CCCC2 |  |  |  | Selectivity [1]: 2.7
Cc1nc2nc(-c3ccccc3)[nH]c(N[C@@H](C)c3ccccc3)c-2c1C |  |  |  | Selectivity [1]: > 47
COc1ccc(-c2nc(N)c3c(C)c(C)n([C@H](C)c4ccccc4)c3n2)cc1 | 0.101 | > 10 | > 99 | 
Cc1c(C)n([C@@H](C)c2ccccc2)c2nc(-c3ccc(Cl)cc3)nc(N)c12 | 0.878 | > 30 | > 34 | 
CC(c1ccccc1)n1c2ccccc2c2c(N)ncnc21 (configuration not stated) | 1.13 | 27.7 | 25 | 
Nc1nc(-c2ccccc2)nc2c1c1ccccc1n2-c1ccccc1 | 0.022 | 8.3 |  | Selectivity [1]: 377
Cc1c(C)n([C@H](C)c2ccccc2)c2nc(-c3ccc(Cl)c(Cl)c3)nc(N)c12 | 0.33 | > 30 | > 91 | 
Cc1c(C)n([C@H](C)c2ccccc2)c2nc(-c3ccc(Cl)cc3)nc(N)c12 | 0.05 | > 30 | > 600 | solubility [2]: 2.2 µM (≈ 0.829 µg/mL); solubility [3]: 7.2 µM (≈ 2.71 µg/mL)

Second part, led by results:

Ki (Adenosine receptor A1) [µM] | Ki (Adenosine receptor A2a) [µM] | Selectivity ratio [1] | SMILES | further results
2.98 | > 30 |  | Cc1c(C)n([C@H](C)c2ccccc2)c2nc(-c3ccccc3)nc(O)c12 | Selectivity [1]: > 10
0.273 | > 30 | > 110 | Cc1c(C)n([C@@H](C)c2ccccc2)c2nc(-c3ccccc3Cl)nc(N)c12 | 
0.0096 | 5.2 | 537 | Cc1c(C)n([C@H](C)c2ccccc2)c2nc(-c3ccccc3Cl)nc(N)c12 | 
0.165 | 81 | 490 | Cc1c(C)n([C@H](C)c2ccccc2)c2nc(-c3ccccc3)nc(N)c12 | 
0.0026 | 6.2 |  | C[C@H](c1ccccc1)n1c2ccccc2c2c(N)nc(-c3ccccc3)nc21 | solubility [2]: 0.48 µM (≈ 0.175 µg/mL); solubility [3]: 1.5 µM (≈ 0.547 µg/mL)
0.0067 | > 30 |  | Cc1nc2nc(-c3ccccc3)[nH]c(N[C@H](C)c3ccccc3)c-2c1C | logP [7]: 3.5; solubility [2]: 1.5 µM (≈ 0.514 µg/mL); solubility [3]: 5.9 µM (≈ 2.02 µg/mL); Selectivity [1]: > 4480
> 30 | > 30 |  | Cc1c(C)n([C@@H](C)c2ccccc2)c2nc(-c3ccccc3)[nH]c(=O)c12 | 
 | > 30 |  | Cc1c(C)n([C@@H](C)c2ccccc2)c2ncnc(N[C@@H](C)c3ccccc3)c12 | 
0.064 | > 30 |  | C[C@@H](c1ccccc1)n1c2ccccc2c2c(N)nc(-c3ccccc3)nc21 | 
> 30 | > 30 |  | C[C@H](c1ccccc1)n1c2ccccc2c2c(O)nc(-c3ccccc3)nc21 | 
0.0047 | 3.71 | 789 | Cc1c(C)n([C@@H](C)c2ccccc2)c2nc(-c3ccccc3)nc(N)c12 | solubility [2]: 0.26 µM (≈ 0.089 µg/mL)
 | > 30 |  | Cc1c(C)n([C@H](C)c2ccccc2)c2ncnc(N[C@H](C)c3ccccc3)c12 | 
> 30 | > 30 |  | C[C@@H](c1ccccc1)n1c2ccccc2c2c(O)nc(-c3ccccc3)nc21 | 
0.64 | > 30 |  | Cc1[nH]c2nc(-c3ccccc3)nc(N[C@@H](C)c3ccccc3)c2c1C | 
0.0076 | 16.3 | 2140 | Cc1c(C)n([C@H](C)c2ccccc2)c2nc(-c3cccc(Cl)c3)nc(N)c12 | solubility [2]: 2.8 µM (≈ 1.06 µg/mL)
